One block for each compound: values may come before it. The source made the active and inactive calls. No cut-off for these calls is given here.
Columns and labels:
[1] = test system: Enterococcus faecium; assay: Inhibition of purified Enterococcus faecium D359 His-tagged Aslfm assessed as residual activity preincubated at 100 uM for 2 mins prior to reaction initiation measured after 10 mins by UV/VIS spectrophotometry
Procedure, shortened: (§1)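 His-tagged Aslfm in 100 mM Tris-HCl pH 8.0, 50 mM MgCl2, 2 mM phosphoenolpyruvate, 0.16 mM NADH, 1 mM ATP, 1 mM D-Asp, 0.005% Triton X-114, with pyruvate kinase and lactate dehydrogenase. Compound in DMSO was preincubated 2 min at 37 °C, and the reaction was started with 0.3 mM UM5K. A340 was followed for 10 min. Duplicates; residual activity is relative to DMSO controls.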

[2] = test system: Enterococcus faecium; assay: Inhibition of purified Enterococcus faecium D359 His-tagged Aslfm assessed as residual activity preincubated at 250 uM for 2 mins prior to reaction initiation measured after 10 mins by UV/VIS spectrophotometry; procedure, shortened: as §1
[3] = test system: Enterococcus faecium; assay: Antimicrobial activity against Enterococcus faecium D344R after 18 hrs by macrodilution method
[4] = test system: Enterococcus faecium; assay: Inhibition of purified Enterococcus faecium D359 His-tagged Aslfm assessed as residual activity preincubated at 50 uM for 2 mins prior to reaction initiation measured after 10 mins by UV/VIS spectrophotometry; procedure, shortened: as §1
[5] = test system: Enterococcus faecium; assay: Competitive inhibition of purified Enterococcus faecium D359 His-tagged Aslfm preincubated at 1 uM for 2 mins prior to reaction initiation measured after 10 mins by time course assay
Procedure, shortened: (§2)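 Coupled pyruvate kinase–lactate dehydrogenase assay at 37 °C monitored at 340 nm. Starting conditions: 100 µM ATP, 1 mM D-Asp, 300 µM UDP-MurNAc-pentapeptide, 2 mM phosphoenolpyruvate, 105 µM NADH, enzyme 0.75 or 1 µM, up to six inhibitor concentrations. Progress curves over 10–15 min were fitted to a […] mechanism, with enzyme constants fixed and inhibitor constants fitted. Ki was also measured at ATP 50 and 100 µM.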

[6] = test system: Enterococcus faecium; assay: Antimicrobial activity against Enterococcus faecium E1636 after 18 hrs by broth microdilution method; assay type: functional; settings: E1636, 18 h
[7] = test system: Enterococcus faecalis; assay: Antimicrobial activity against Enterococcus faecalis ATCC 29212 after 18 hrs by broth microdilution method; assay type: functional; settings: ATCC 29212, 18 h
[8] = Inhibition of purified Enterococcus faecium D359 His-tagged Aslfm preincubated for 2 mins prior to reaction initiation measured after 10 mins by UV/VIS spectrophotometry; procedure, shortened: as §1
[9] = test system: Enterococcus faecium; assay: Antimicrobial activity against Enterococcus faecium E1679 after 18 hrs by broth microdilution method; assay type: functional; settings: E1679, 18 h
[10] = Binding affinity to purified Enterococcus faecium D359 His-tagged Aslfm by kinetic study; settings: in the assay text read “isothermal titration calorimetry” for “kinetic study”
[11] = test system: Enterococcus faecium; assay: Binding affinity to purified Enterococcus faecium D359 His-tagged Aslfm by isothermal titration calorimetry method
Procedure, shortened: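 The ligand (50 µM in buffer with 5% DMSO) was titrated into ~1 µM enzyme (5% DMSO) at 37 °C, 300 rpm, with 5–8 min intervals, to a final ratio of ~12:1. Data were corrected for ligand-into-buffer heats and fitted to a single-binding-site model.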

[12] = test system: Enterococcus faecium; assay: Competitive inhibition of purified Enterococcus faecium D359 His-tagged Aslfm preincubated at 0.75 uM for 2 mins prior to reaction initiation measured after 10 mins by time course assay; procedure, shortened: as §2
[13] = test system: Enterococcus faecium; assay: Competitive inhibition of purified Enterococcus faecium D359 His-tagged Aslfm preincubated for 2 mins prior to reaction initiation measured after 10 mins by time course assay; procedure, shortened: as §2
[14] = test system: Enterococcus faecium; assay: Antimicrobial activity against Enterococcus faecium D344R at 160 ug after 18 hrs by disk diffusion method

Structure (SMILES): Nc1ncc(-c2nnnn2-c2ccccc2)c(-c2ccccc2)n1
Activity [1]: 92%

Structure (SMILES): OC(c1ccccc1)(c1ccccc1)c1c[nH]cn1
Activity [1]: 100%

Structure (SMILES): Nc1ncc(C(=O)N(Cc2ccccc2)Cc2ccccc2)s1
Activity [2]: 80% | MIC [3]: > 200 µg/mL

Structure (SMILES): Nc1ncc(C(=O)N(Cc2ccccc2)Cc2ccccc2)o1
MIC [6]: > 64 µg/mL | MIC [7]: > 64 µg/mL | Ki [8]: 44 µM | MIC [9]: > 64 µg/mL | Ki [10]: 5 µM | inhibition [12]: Active | Activity [2]: 43% | MIC [3]: > 200 µg/mL | Kb [11]: 2 ×10⁵ /M

Structure (SMILES): Cc1ccc(F)c(CNc2nc(N)nc3[nH]ncc23)c1F
Activity [1]: 79%

Structure (SMILES): Nc1nc(SCc2ccc(Cl)cc2Cl)c2nc[nH]c2n1
MIC [6]: > 64 µg/mL | MIC [7]: > 64 µg/mL | Ki [8]: 35 µM | MIC [9]: > 64 µg/mL | Activity [1]: 71% | inhibition [13]: Active

Structure (SMILES): CCCCN(Cc1ccccc1)C(=O)c1cnc(N)o1
Activity [2]: 75% | MIC [3]: > 200 µg/mL

Structure (SMILES): CCCCN(CCCC)C(=O)c1cnc(N)o1
Activity [2]: 94% | MIC [3]: > 200 µg/mL

Structure (SMILES): Nc1ncc(C(=O)N(Cc2ccccn2)Cc2ccccn2)o1
Activity [2]: 74% | MIC [3]: > 200 µg/mL

Structure (SMILES): CC1(C)S[C@@H]2[C@H](NC(=O)[C@H](N)c3ccccc3)C(=O)N2[C@H]1C(=O)O
growth inhibition (GI) [14]: inactive

Structure (SMILES): Nc1ncc(C(=O)N(Cc2cc(Br)cc(Br)c2)Cc2ccc3[nH]ccc3c2)o1
MIC [6]: > 64 µg/mL | MIC [7]: > 64 µg/mL | Ki [8]: 2.9 µM | MIC [9]: > 64 µg/mL | Activity [1]: 44% | MIC [3]: > 200 µg/mL | inhibition [13]: Active

Structure (SMILES): Nc1ncc(C(=O)NCc2ccc3[nH]ccc3c2)o1
Activity [2]: 79% | MIC [3]: > 200 µg/mL

Structure (SMILES): Cc1ccc(-n2nnnc2-c2cn[nH]c2-c2cccc(C)c2)cc1
Activity [1]: 92%

Structure (SMILES): Nc1nc(NCc2ccc(Cl)cc2Cl)c2nc[nH]c2n1
Activity [1]: 85%

Structure (SMILES): Nc1nc(NCc2c(F)cccc2Cl)c2cn[nH]c2n1
Activity [1]: 84%

Structure (SMILES): Cc1nc(N)sc1C(=O)N(Cc1ccccc1)Cc1ccccc1
Activity [2]: 82% | MIC [3]: > 200 µg/mL

Structure (SMILES): COc1ccc(CNc2nc(N)nc3[nH]cnc23)c(OC)c1
Activity [1]: 89%

Structure (SMILES): CCN(Cc1ccncc1)C(=O)c1cnc(N)o1
Activity [2]: 98% | MIC [3]: > 200 µg/mL

Structure (SMILES): Nc1nc(NCc2cccc(Cl)c2Cl)c2cn[nH]c2n1
Activity [1]: 86%

Structure (SMILES): Nc1nc(NCc2ccc(Cl)s2)c2cn[nH]c2n1
Activity [1]: 74%

Structure (SMILES): Nc1nc(NCc2ccc(F)cc2F)c2cn[nH]c2n1
Activity [1]: 93%

Structure (SMILES): Nc1ncc(C(=O)Nc2nc3ccccc3[nH]2)o1
Activity [2]: 90% | MIC [3]: > 200 µg/mL

Structure (SMILES): Nc1nc(NCc2c(F)cccc2F)c2cn[nH]c2n1
Activity [1]: 88%

Structure (SMILES): Nc1nc(NCc2ccc(Cl)cc2Cl)c2cn[nH]c2n1
MIC [6]: > 64 µg/mL | MIC [7]: > 64 µg/mL | Ki [8]: 22 µM | MIC [9]: > 64 µg/mL | Activity [1]: 69% | inhibition [13]: Active

More lines, now with the values ahead:

Activity [4]: 110%
Structure (SMILES): Clc1ccc(CN(Cc2ccccc2)c2ncnc3[nH]cnc23)cc1

Activity [1]: 91%
Structure (SMILES): CS(=O)(=O)Nc1nc(CC(=O)N(Cc2cccs2)Cc2cccs2)cs1

Activity [4]: 94%
Structure (SMILES): Clc1cccc(Cl)c1CN(Cc1ccccc1)c1ncnc2[nH]cnc12

Activity [1]: 93%
Structure (SMILES): O=C(c1ccc(O)nc1)N(Cc1ccco1)Cc1cccs1

Activity [1]: 95%
Structure (SMILES): Nc1nnc(P(=O)(c2ccccc2)c2ccccc2)s1

inhibition [5]: Active | MIC [6]: > 64 µg/mL | MIC [7]: > 64 µg/mL | Ki [8]: 3.2 µM | MIC [9]: > 64 µg/mL | Ki [10]: 5 µM | Activity [1]: 47% | Kb [11]: 2 ×10⁵ /M
Structure (SMILES): Nc1nc(SCc2c(Cl)cccc2Cl)c2nc[nH]c2n1

Activity [1]: 87%
Structure (SMILES): Nc1nc(NCc2cccnc2Cl)c2cn[nH]c2n1

Activity [1]: 84%
Structure (SMILES): Nc1nc(NCc2ccc3c(c2)OCO3)c2nc[nH]c2n1

Activity [1]: 116%
Structure (SMILES): CN(C(=O)Cn1c(-c2nonc2N)nc2ccccc21)c1ccccc1

Activity [1]: 83%
Structure (SMILES): Nc1nc(NCc2ccc(Cl)c(Cl)c2)c2nc[nH]c2n1

Activity [1]: 83%
Structure (SMILES): c1ccc(CN(Cc2ccccc2)c2ncnc3[nH]cnc23)cc1

Activity [1]: 93%
Structure (SMILES): O=C(c1cnc(O)cn1)N(Cc1cccs1)CC1CCCO1 (stereo unspecified)

Activity [1]: 89%
Structure (SMILES): Nc1nonc1-c1nc2ccccc2n1CC(=O)Nc1ccccc1
